According to ChEMBL document CHEMBL4390662, “Design, synthesis and biological evaluation of novel α-acyloxy carboxamides via Passerini reaction as caspase 3/7 activators” (Eur J Med Chem, 2019):
Activity calls are given as the source filed them. No cut-off for these calls is given here.

How the values were obtained:
[1] = Selectivity index, ratio of IC50 for human WI38 cells to IC50 for human HepG2 cells; format: toxicity; settings: WI38 cells versus HepG2 cells, read-out: Ratio IC50
In short: (§1)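 SI calculated as IC50 on normal Wi-38 fibroblasts divided by IC50 on the cancer cell line. Both came from 72 h MTT assays.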

[2] = tested on: NFS-60; experiment: Cytotoxicity against mouse NFS60 cells assessed as cell growth inhibition incubated for 72 hrs by MTT assay; format: functional, cell-based; settings: NFS-60, 72 h
In short: (§2)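 Cells grown in RPMI-1640 with 10% FBS and seeded at 5×10^3 per well. After 24 h, serial concentrations given for 72 h at 37°C, 5% CO2. Then 5 mg/mL MTT stock added for 3 h, formazan dissolved in DMSO, A570 read. IC50 calculated from the curves.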

[3] = Selectivity index, ratio of IC50 for human WI38 cells to IC50 for mouse NFS60 cells; in short: as §1
[4] = tested on: HepG2; experiment: Cytotoxicity against human HepG2 cells assessed as cell growth inhibition incubated for 72 hrs by MTT assay; format: functional, cell-based; settings: HepG2, 72 h; in short: as §2
[5] = tested on: MCF7; experiment: Cytotoxicity against human MCF7 cells assessed as cell growth inhibition incubated for 72 hrs by MTT assay; format: functional, cell-based; settings: MCF7, 72 h; in short: as §2
[6] = tested on: WI-38; experiment: Cytotoxicity against human WI38 cells assessed as cell growth inhibition incubated for 72 hrs by MTT assay; format: cell-based; settings: for IC50: Homo sapiens, WI-38, 72 h; for EC100: human, wi-38, 72 h
In short: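 Wi-38 fibroblasts grown in DMEM with 10% FBS and seeded at 5×10^3 per well. Attachment 24 h, then serial concentrations for 72 h at 37°C, 5% CO2. MTT stock (5 mg/mL) added for 3 h at 37°C, DMSO solubilization, absorbance at 570 nm. IC50 estimated.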

[7] = Selectivity index, ratio of IC50 for human WI38 cells to IC50 for human MCF7 cells; format: toxicity; settings: WI38 cells versus MCF7 cells, read-out: Ratio IC50; in short: as §1
[8] = tested on: Staphylococcus aureus; experiment: Antimicrobial activity against Staphylococcus aureus ATCC 25923 incubated for 24 hrs by agar well diffusion assay; format: functional
In short: (§3)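 Nutrient agar spread with 100 µL inoculum: bacteria at 1×10^8 CFU/mL, fungi at 1×10^6 CFU/mL. 10 mm wells loaded with 100 µL of compound in DMSO (final 1 mg/mL). Bacteria incubated 24 h at 37 °C, fungi 48 h at 28 °C. Inhibition zones measured in mm. Ciprofloxacin and fluconazole standards at 1 mg/mL, DMSO negative control.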

[9] = tested on: Candida albicans; experiment: Antimicrobial activity against Candida albicans ATCC 90028 incubated for 48 hrs by agar well diffusion assay; format: functional; in short: as §3
[10] = tested on: Enterococcus faecalis; experiment: Antimicrobial activity against Enterococcus faecalis ATCC 29212 incubated for 24 hrs by agar well diffusion assay; format: functional; in short: as §3
[11] = tested on: Pseudomonas aeruginosa; experiment: Antimicrobial activity against Pseudomonas aeruginosa ATCC 27853 incubated for 24 hrs by agar well diffusion assay; format: functional; in short: as §3
[12] = tested on: Escherichia coli; experiment: Antimicrobial activity against Escherichia coli ATCC 25922 incubated for 24 hrs by agar well diffusion assay; format: functional; in short: as §3

CCOC(=O)c1ccccc1C(=O)OC1(C(=O)Nc2ccc([N+](=O)[O-])cc2)CCCCC1
selectivity ratio [1]: 0.746
IC50 [2]: 488 nM
Ratio IC50 [3]: 0.79
IC50 [4]: 517 nM
IC50 [5]: 444 nM
IC50 [6]: 386 nM
EC100 [6]: 0.122 µM
selectivity ratio [7]: 0.869

O=C(/C=C/c1ccccc1)OC1(C(=O)Nc2ccc([N+](=O)[O-])cc2)CCCCC1
selectivity ratio [1]: 0.774
diameter of the inhibition zone (DIZ) [8]: inactive
diameter of the inhibition zone (DIZ) [9]: inactive
IC50 [2]: 50.5 nM
diameter of the inhibition zone (DIZ) [10]: inactive
Ratio IC50 [3]: 0.811
diameter of the inhibition zone (DIZ) [11]: inactive
IC50 [4]: 52.9 nM
IC50 [5]: 57.6 nM
IC50 [6]: 41 nM
EC100 [6]: 0.0197 µM
diameter of the inhibition zone (DIZ) [12]: inactive
selectivity ratio [7]: 0.711

CCC(=O)OC1(C(=O)Nc2ccc([N+](=O)[O-])cc2)CCCCC1
selectivity ratio [1]: 2.07
diameter of the inhibition zone (DIZ) [8]: inactive
diameter of the inhibition zone (DIZ) [9]: inactive
IC50 [2]: 6.4 nM
diameter of the inhibition zone (DIZ) [10]: inactive
Ratio IC50 [3]: 6.968
diameter of the inhibition zone (DIZ) [11]: 12 mm
IC50 [4]: 21.5 nM
IC50 [5]: 14.1 nM
IC50 [6]: 44.6 nM
EC100 [6]: 0.0169 µM
diameter of the inhibition zone (DIZ) [12]: inactive
selectivity ratio [7]: 3.16

Cc1ccccc1C(=O)OC1(C(=O)Nc2ccc([N+](=O)[O-])cc2)CCCCC1
IC50 [5]: 516 nM
IC50 [6]: 352 nM
EC100 [6]: 0.018 µM
selectivity ratio [7]: 0.682

O=C(OC1(C(=O)Nc2ccc([N+](=O)[O-])cc2)C(=O)c2ccccc2C1=O)c1ccc(C(F)(F)F)cc1
selectivity ratio [1]: 4.59
IC50 [2]: 484 nM
Ratio IC50 [3]: 4.057
IC50 [4]: 428 nM
IC50 [5]: 393 nM
IC50 [6]: 1960 nM
EC100 [6]: 0.635 µM
selectivity ratio [7]: 5

CC(=O)OC1(C(=O)Nc2ccc([N+](=O)[O-])cc2)CCCCC1
selectivity ratio [1]: 0.743
IC50 [2]: 517 nM
Ratio IC50 [3]: 0.746
IC50 [4]: 519 nM
IC50 [5]: 403 nM
IC50 [6]: 386 nM
EC100 [6]: 0.122 µM
selectivity ratio [7]: 0.957

O=C(OC1(C(=O)Nc2ccc([N+](=O)[O-])cc2)CCCCC1)c1ccccc1I
IC50 [5]: 619 nM
IC50 [6]: 396 nM
EC100 [6]: 0.0247 µM
selectivity ratio [7]: 0.639

O=C(OC1(C(=O)Nc2ccc([N+](=O)[O-])cc2)CCCCC1)c1ccccc1
selectivity ratio [1]: 0.335
IC50 [2]: 766 nM
Ratio IC50 [3]: 0.322
IC50 [4]: 734 nM
IC50 [5]: 903 nM
IC50 [6]: 246 nM
EC100 [6]: 0.148 µM
selectivity ratio [7]: 0.272

CC1(C)CC(=O)C=C(Nc2ccc([N+](=O)[O-])cc2)C1
selectivity ratio [1]: 0.478
IC50 [2]: 645 nM
Ratio IC50 [3]: 0.494
IC50 [4]: 667 nM
IC50 [5]: 597 nM
IC50 [6]: 319 nM
EC100 [6]: 0.157 µM
selectivity ratio [7]: 0.534

O=C(CCC(=O)OC1(C(=O)Nc2ccc([N+](=O)[O-])cc2)CCCCC1)OC1(C(=O)Nc2ccc([N+](=O)[O-])cc2)CCCCC1
IC50 [6]: 203 nM
EC100 [6]: 0.02 µM

O=C(OC1(C(=O)Nc2ccc([N+](=O)[O-])cc2)CCCCC1)c1ccc(Br)cc1
selectivity ratio [1]: 1.84
IC50 [2]: 236 nM
Ratio IC50 [3]: 2.216
IC50 [4]: 284 nM
IC50 [5]: 237 nM
IC50 [6]: 523 nM
EC100 [6]: 0.0095 µM
selectivity ratio [7]: 2.21

O=C(OC1(C(=O)Nc2ccc([N+](=O)[O-])cc2)CCCCC1)c1ccc(C(F)(F)F)cc1
selectivity ratio [1]: 6.36
diameter of the inhibition zone (DIZ) [8]: inactive
diameter of the inhibition zone (DIZ) [9]: inactive
IC50 [2]: 26 nM
diameter of the inhibition zone (DIZ) [10]: inactive
Ratio IC50 [3]: 7.115
diameter of the inhibition zone (DIZ) [11]: inactive
IC50 [4]: 29.1 nM
IC50 [5]: 27.1 nM
IC50 [6]: 185 nM
EC100 [6]: 0.0398 µM
diameter of the inhibition zone (DIZ) [12]: inactive
selectivity ratio [7]: 6.83
